{"source": "paper PMC9894536", "about": "(Biomaterials science, 2023)", "key": {"[1]": {"format": "physicochemical", "conditions": "addition of PBS (final 1x PBS) to 5 mM solution; 10 ul 10x PBS to 100 ul", "how_it_was_run": "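Aqueous prodrug solutions, brought to pH 7.4 after purification, were gelled by adding 10× PBS at a 10:1 solution-to-buffer ratio to reach 1× PBS. Gel formation and the critical gelation concentration were judged by a simple vial-inversion test across prodrug concentrations.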"}, "[2]": {"test": "Critical micellization concentration by Nile red encapsulation assay", "format": "physicochemical", "conditions": "fluorescence ratio 635 nm vs 660 nm, aqueous, n = 3", "how_it_was_run": "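Critical micellization concentration was read on a fluorometer as the concentration where the ratio of fluorescence at 635 nm (encapsulated Nile red) to 660 nm (free Nile red) shifted. Measurements were made in aqueous prodrug solutions, and data are mean ± SD of 3.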"}, "[3]": {"test": "Free TFV release / prodrug stability with or without dithiothreitol", "format": "physicochemical", "conditions": "100 μM in 1x PBS, 10 mM DTT, 37 °C; for TFV released by 24 hours with DTT: RP-HPLC and ESI MS"}, "[4]": {"test": "In vitro gel release of TFV-PA from hydrogel depots", "format": "physicochemical", "how_it_was_run": "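Hydrogels were made from 5 and 10 mM prodrug solutions and aged at 37 °C under a fixed volume of PBS release medium. Supernatant was collected and replaced at set time points up to day 30 and analysed by analytical RP-HPLC. Release is given as nanomoles and as percent of conjugate in the original gel, mean ± SD, n = 3.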"}, "[5]": {"test": "Nanobelt width by negatively stained transmission electron microscopy", "format": "physicochemical", "conditions": "TEM, 1 mM concentration, mean ± SD, n = 35", "how_it_was_run": "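Samples were pH 7.4 aqueous solutions (1 mM shown), negatively stained and imaged by TEM. Nanobelt widths were measured from the images and reported as mean ± SD over 35 measurements.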"}, "[6]": {"test": "Instantaneous gelation on injection into PBS", "format": "physicochemical", "conditions": "10 mM solution assembled with 10 mM Nile red, injected into 10x PBS"}, "HBV": {"test_system": "HBV", "test": "Anti-HBV efficacy, HBV DNA in supernatant of HepAD38 cells by qPCR", "format": "cell-based", "conditions": "Hepatitis B virus, HePAD38, 96 h, read-out: IC50, HBV production"}}, "note": "Where a SMILES comes first, the peptide text is derived from it. The star is where a group is joined. X1 = C[C@H](Cn1cnc2c(N)ncnc21)OCP(=O)(O)OCCS*; Palmitoyl = CCCCCCCCCCCCCCCC(=O)*", "data": [{"smiles": "CCCCCCCCCCCCCCCC(=O)N[C@H](C(=O)N[C@H](C(=O)N[C@@H](CSSCCOP(=O)(O)CO[C@H](C)Cn1cnc2c(N)ncnc21)C(=O)N[C@@H](CCC(=O)O)C(=O)O)C(C)C)C(C)C", "note": "[TFV-PA2] (Palmitoyl-VVC(X1)E-OH; C-terminus assumed)", "values": [{"measurement": "gel formation of 5 mM solution", "setting": "[1]", "value": "weak gel formation"}, {"measurement": "critical micellization concentration (CMC)", "setting": "[2]", "value": 51, "unit": "µM"}, {"measurement": "TFV released after 1 hour with DTT", "setting": "[3]; 1 hour, RP-HPLC, n = 3", "value": "more than 90%"}, {"measurement": "TFV released by 24 hours with DTT", "setting": "[3]", "value": "all TFV released"}, {"measurement": "average concentration in the release supernatant, 5 mM gels", "setting": "[4]; 5 mM hydrogel, 37 °C, PBS release medium, RP-HPLC", "value": "361 ± 91", "unit": "µM"}, {"measurement": "percent release on day 14, 5 mM gel", "setting": "[4]; 5 mM hydrogel, 37 °C, PBS release medium, RP-HPLC, day 14, n = 3", "value": 56, "unit": "%"}, {"measurement": "prodrug released on day 14, 5 mM gel", "setting": "[4]; 5 mM hydrogel, 37 °C, PBS release medium, day 14, mean ± SD", "value": "126 ± 7", "unit": "nmol"}, {"measurement": "average concentration in the release supernatant, 10 mM gels", "setting": "[4]; 10 mM hydrogel, 37 °C, PBS release medium, RP-HPLC", "value": "619 ± 268", "unit": "µM"}, {"measurement": "percent release on day 14, 10 mM gel", "setting": "[4]; 10 mM hydrogel, 37 °C, PBS release medium, RP-HPLC, day 14, n = 3", "value": 48, "unit": "%"}, {"measurement": "prodrug released on day 14, 10 mM gel", "setting": "[4]; 10 mM hydrogel, 37 °C, PBS release medium, day 14, mean ± SD", "value": "217 ± 12", "unit": "nmol"}, {"measurement": "initial prodrugs released from hydrogel by day 14", "setting": "[4]; hydrogels aged at 37 °C with PBS release medium, RP-HPLC, day 14", "value": "about 50%"}, {"measurement": "nanobelt width", "setting": "[5]", "value": "11.8 ± 1.3", "unit": "nm"}, {"measurement": "gelation upon injection", "setting": "[6]", "value": "formed gels instantly upon injection"}]}, {"smiles": "CCCCCCCCCCCCCCCC(=O)N[C@H](C(=O)N[C@H](C(=O)N[C@H](C(=O)N[C@@H](CSSCCOP(=O)(O)CO[C@H](C)Cn1cnc2c(N)ncnc21)C(=O)N[C@@H](CCC(=O)O)C(=O)O)C(C)C)C(C)C)C(C)C", "note": "[TFV-PA3] (Palmitoyl-VVVC(X1)E-OH; C-terminus assumed)", "values": [{"measurement": "gel formation of 5 mM solution", "setting": "[1]", "value": "robust gel formation"}, {"measurement": "critical micellization concentration (CMC)", "setting": "[2]", "value": 8, "unit": "µM"}, {"measurement": "TFV released after 4 hours with DTT", "setting": "[3]; 4 hours, RP-HPLC, n = 3", "value": "more than 70%"}, {"measurement": "TFV released by 24 hours with DTT", "setting": "[3]", "value": "all TFV released"}, {"measurement": "percent released on day 30, 5 mM hydrogels", "setting": "[4]; 5 mM hydrogel, 37 °C, PBS release medium, RP-HPLC, day 30, mean ± SD, n = 3", "value": "16.3 ± 1.3", "unit": "%"}, {"measurement": "prodrug released on day 30, 5 mM hydrogels", "setting": "[4]; 5 mM hydrogel, 37 °C, PBS release medium, day 30, mean ± SD", "value": "36.7 ± 3.0", "unit": "nmol"}, {"measurement": "percent released on day 30, 10 mM hydrogels", "setting": "[4]; 10 mM hydrogel, 37 °C, PBS release medium, RP-HPLC, day 30, mean ± SD, n = 3", "value": "6.1 ± 0.5", "unit": "%"}, {"measurement": "average concentration of release supernatant from day 8 onwards, 10 mM gels", "setting": "[4]; 10 mM hydrogel, 37 °C, PBS release medium, day 8 onwards", "value": "13.3 ± 4.2", "unit": "µM"}, {"measurement": "prodrug released on day 30, 10 mM hydrogels", "setting": "[4]; 10 mM hydrogel, 37 °C, PBS release medium, day 30, mean ± SD", "value": "27.3 ± 2.2", "unit": "nmol"}, {"measurement": "initial prodrugs retained in hydrogel on day 30", "setting": "[4]; hydrogels aged at 37 °C with PBS release medium, RP-HPLC, day 30", "value": "more than 80%"}, {"measurement": "nanobelt width", "setting": "[5]", "value": "18.9 ± 3.0", "unit": "nm"}, {"measurement": "gelation upon injection", "setting": "[6]", "value": "formed gels instantly upon injection"}]}, {"smiles": "C[C@H](Cn1cnc2c(N)ncnc21)OCP(=O)(O)O", "note": "[TFV, tenofovir]", "values": [{"measurement": "IC50", "setting": "HBV", "value": 1100, "unit": "nM"}]}]}
